Data published in ChEMBL document CHEMBL1129512, “Studies on the mechanism of phosphatidylinositol 3-kinase inhibition by wortmannin and related analogs” (J Med Chem, 1996).
pIC50: −log10 of the molar value.

Tests used:
[1] = In vitro inhibitory activity against Phosphatidylinositol 3-Kinase
Summary of the method: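 Purified PI 3-kinase from bovine brain was used as the enzyme source. Results are reported as IC50 values.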

Mus musculus [2] = test: In vivo inhibition of tumor growth in C3H Mammary model was evaluated at dose 8.0 mg/kg peroral administration; range is 60-79%; assay type: functional; conditions: route oral
Summary of the method: (§1)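 Murine tumours were serially passaged as tumour fragments, implanted s.c. by trochar in the axillary region. Daily oral dosing began 1 day after implant, as a suspension in 2.5% emulphor EL-620 in 0.9% NaCl. There were 10 randomized mice per group. Tumours were measured by caliper the day after the last dose, with weight = length × width² × 0.5. Inhibition was 100 × (1 − mean treated/mean control weight). A group was toxic if lethality was >25%.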

Mus musculus [3] = test: In vivo inhibition of tumor growth in C3H Mammary model was evaluated at dose 16 mg/kg peroral administration; assay type: functional; conditions: route oral; summary of the method: as §1
Mus musculus [4] = test: In vivo inhibition of tumor growth in C3H Mammary model was evaluated at dose 1.0 mg/kg peroral administration; assay type: functional; conditions: route oral; summary of the method: as §1
Mus musculus [5] = test: In vivo inhibition of tumor growth in C3H Mammary model was evaluated at dose 0.50 mg/kg peroral administration; assay type: functional; conditions: route oral; summary of the method: as §1
Mus musculus [6] = test: In vivo inhibition of tumor growth in C3H Mammary model was evaluated at dose 4.0 mg/kg peroral administration; assay type: functional; conditions: route oral
Summary of the method: (§2)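 Murine C3H mammary tumour fragments were implanted subcutaneously by trochar in the axillary region, in groups of 10 randomized mice. Oral dosing started 1 day after implant, daily ×10, as a suspension in 2.5% emulphor EL-620 in 0.9% NaCl (water for one analog). Tumour weight, calculated as length×width²×0.5 from calipers, was measured the day after the last dose. Percent inhibition was calculated versus controls. Groups with >25% lethality were scored toxic.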

Mus musculus [7] = test: In vivo inhibition of tumor growth in C3H Mammary model was evaluated at dose 2.0 mg/kg peroral administration; assay type: functional; conditions: route oral; summary of the method: as §2

SMILES	pIC50 [1]	further results
C/N=C/C1=C(O)O[C@H](COC)[C@@]2(C)C1=C(O)C(=O)C1=C2[C@H](OC(C)=O)C[C@]2(C)C(=O)CC[C@@H]12	< 6.30	
COC[C@H]1OC(O)=C(C=N)C2=C(O)C(=O)C3=C([C@H](OC(C)=O)C[C@]4(C)C(=O)CC[C@@H]34)[C@]21C	< 6.30	
COC[C@H]1OC(=O)c2coc3c2[C@@]1(C)C1=C(C3=O)[C@@H]2C[C@@H](OC(C)=O)C(=O)[C@@]2(C)C[C@H]1OC(C)=O	6.51	
COC[C@H]1OC(=O)c2coc3c2[C@@]1(C)C1=CC[C@]2(C)C(=O)CC[C@H]2C1C3=O (stereo not given in full)	7.27	inhibition in vivo at 8 mg/kg (Mus musculus [2]): 79%; inhibition in vivo at 16 mg/kg (Mus musculus [3]): > 25%
COC[C@H]1OC(=O)c2coc3c2[C@@]1(C)C1=C(C3=O)[C@@H]2CC[C@H](O)[C@@]2(C)C[C@H]1OC(C)=O	9.30	inhibition in vivo at 1 mg/kg (Mus musculus [4]): > 25%; inhibition in vivo at 0.5 mg/kg (Mus musculus [5]): < 60%
CCC/N=C\C1=C(O)O[C@H](COC)[C@@]2(C)C1=C(O)C(=O)C1=C2[C@H](OC(C)=O)C[C@]2(C)C(=O)CC[C@@H]12	< 6.30	
COC[C@H]1OC(=O)c2coc3c2[C@@]1(C)C1=C(C3=O)[C@@H]2CCC(=O)[C@@]2(C)CC1	7.77	inhibition in vivo at 4 mg/kg (Mus musculus [6]): > 25%; inhibition in vivo at 2 mg/kg (Mus musculus [7]): < 60%
COC[C@H]1OC(=O)c2coc3c2[C@@]1(C)C1=C(C3=O)[C@@H]2C[C@@H](Br)C(=O)[C@@]2(C)C[C@H]1OC(C)=O	7.11	
CCCCS/C=C1\C(=O)O[C@H](COC)[C@@]2(C)C1=C(O)C(=O)C1=C2[C@H](OC(C)=O)C[C@]2(C)C(=O)CC[C@@H]12	7.28	
